From ChEMBL document CHEMBL1817569, “Synthesis, antifungal activity and QSAR study of 2-arylhydroxynitroindoles” (Eur J Med Chem, 2011)

Key:
Assay type in all cases: functional
Conditions in all cases: read-out: GI
Fusarium oxysporum = assay: Fungicidal activity against Fusarium oxysporum assessed as mycelium growth inhibition at 30 ug/mL after 72 hrs
In short: (§1)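 Radial mycelial growth test on potato-saccharose agar mixed with compound at a single concentration. Plates are inoculated with inverted 3-mm fungus-coated discs and incubated at 25 °C. Colony diameter (mm) is read at 72 h against medium without sample. Inhibition I = [(DC − DT)/DC] × 100%. Three replicates.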

Venturia inaequalis = assay: Fungicidal activity against Venturia inaequalis assessed as mycelium growth inhibition at 30 ug/mL after 72 hrs; in short: as §1
Bipolaris sorokiniana = assay: Fungicidal activity against Bipolaris sorokiniana assessed as mycelium growth inhibition at 30 ug/mL after 72 hrs; in short: as §1
Sclerotinia sclerotiorum = assay: Fungicidal activity against Sclerotinia sclerotiorum assessed as mycelium growth inhibition at 30 ug/mL after 72 hrs; in short: as §1
Fusarium verticillioides = assay: Fungicidal activity against Fusarium moniliforme assessed as mycelium growth inhibition at 30 ug/mL after 72 hrs; in short: as §1
Rhizoctonia solani = assay: Fungicidal activity against Rhizoctonia solani assessed as mycelium growth inhibition at 30 ug/mL after 72 hrs; in short: as §1

Compound | inhibition of growth at 30 µg/mL (Fusarium oxysporum) [%] | inhibition of growth at 30 µg/mL (Venturia inaequalis) [%] | inhibition of growth at 30 µg/mL (Bipolaris sorokiniana) [%] | inhibition of growth at 30 µg/mL (Sclerotinia sclerotiorum) [%] | inhibition of growth at 30 µg/mL (Fusarium verticillioides) [%] | inhibition of growth at 30 µg/mL (Rhizoctonia solani) [%]
Cn1c(-c2ccccc2)cc2c(O)cc([N+](=O)[O-])cc21 | 56 | 46 | 77 | 23 | 51 | 77
O=[N+]([O-])c1cc(O)c2cc(-c3ccc(O)cc3)[nH]c2c1 | 27 | 20 | 18 | 19 | 39 | 38
O=[N+]([O-])c1cc(O)c2cc(-c3ccccc3Cl)[nH]c2c1 | 88 | 44 | 100 | 100 | 100 | 100
Cc1c(-c2ccccc2)[nH]c2c([N+](=O)[O-])cc(O)cc12 | 34 | 41 | 83 | 51 | 54 | 91
O=[N+]([O-])c1cc(O)c2c(CCn3cncn3)c(-c3ccc(F)cc3)[nH]c2c1 | 28 | 2 | 52 | 17 | 30 | 31
O=[N+]([O-])c1cc(O)c2cc(-c3ccc(C(F)(F)F)cc3)[nH]c2c1 | 71 | 53 | 74 | 70 | 84 | 82
COc1ccccc1-c1cc2c(O)cc([N+](=O)[O-])cc2[nH]1 | 15 | 26 | 20 | 20 | 36 | 8
COc1cc([N+](=O)[O-])cc2[nH]c(-c3ccccc3)c(C)c12 | 11 | 2 | 7 | 5 | 7 | 13
O=[N+]([O-])c1cc(O)c2cc(-c3ccc(Cl)cc3Cl)[nH]c2c1 | 25 | 26 | 22 | 29 | 54 | 36
COc1cc([N+](=O)[O-])cc2c1c(C)c(-c1ccccc1)n2C | 8 | 12 | 12 | 0 | 8 | 4
O=[N+]([O-])c1cc(O)c2cc(-c3ccccc3)n(Cc3ccc(Cl)cc3)c2c1 | 27 | 12 | 11 | 2 | 18 | 34
